Publication PMC8774845 (Plant Physiology, 2021)
Where “and” joins values, the source holds several entries; their conditions need not be identical. Equal entries are not always repeated. Entries after “also recorded” stand apart in the source; their conditions may differ. Where two headings read alike, the source gives them in different places.

Tests used:
PpADT-G [1] = experiment: Inhibition of ADT activity by Phe, recombinant enzyme; type: biochemical, Pinus pinaster
How it was run: (§1)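 The Pinus pinaster ADT was used either as wild-type or as chimeras made by fusion PCR. It was His-tagged without the transit peptide, expressed in E. coli BL21 DE3 RIL and Ni-purified. About 1 µg of protein in 50 mM Tris pH 8.0 was preincubated 5 min with a range of Phe concentrations. Reaction started with 0.1 mM Agn at 30°C and was stopped with methanol. Phe product was quantified by UPLC/MS, with linearity checked over ≥5 min. At least duplicate; IC50 from kinetic fitting.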

PpADT-C [2] = experiment: as above; type: biochemical, Pinus pinaster; conditions: read-out: ADT IC50 (μM of Phe), 0.1 mM of Agn
How it was run: as §1

PpADT-Gmut^1 [3] = experiment: Inhibition of ADT activity by Phe, chimeric enzyme; type: biochemical, Pinus pinaster; conditions: read-out: ADT IC50 (μM of Phe), 0.1 mM of Agn
How it was run: as §1

PpADT-Cmut^1 [4] = experiment: Inhibition of ADT activity by Phe, chimeric enzyme; type: biochemical, Pinus pinaster; conditions: read-out: ADT IC50 (μM of Phe), 0.1 mM of Agn
How it was run: as §1

PpADT-G [5] = experiment: Inhibition of PDT activity by Phe, recombinant enzyme; type: biochemical, Pinus pinaster
How it was run: (§2)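 PDT reaction: about 5 µg of His-tagged, Ni-purified Pinus pinaster ADT (wild-type or fusion-PCR chimera) in 50 mM Tris pH 8.0 was preincubated 5 min with Phe. The reaction started with 1 mM Ppa at 30°C; Ppa content was first verified by HCl conversion. It was stopped with 2 M NaOH and left ≥10 min at room temperature. Phenylpyruvate was read at 321 nm against a calibration curve. At least duplicate; IC50, Ki and inhibition type came from kinetic fitting.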

PpADT-C [6] = experiment: as above; type: biochemical, Pinus pinaster
How it was run: as §2

PpADT-Gmut^1 [7] = experiment: Inhibition of PDT activity by Phe, chimeric enzyme; type: biochemical, Pinus pinaster
How it was run: as §2

PpADT-Cmut^1 [8] = experiment: Inhibition of PDT activity by Phe, chimeric enzyme; type: biochemical, Pinus pinaster
How it was run: as §2

PpADT-Gmut^6 = experiment: Inhibition of PDT activity by Phe, mutant enzyme; type: biochemical, Pinus pinaster; conditions: read-out: IC50 (μM) for Phe; PDT reaction, 1 mM of substrate (Ppa); Thr303→Ala, Leu304→Gln
How it was run: (§3)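 Ni-purified His-tagged mutants, expressed in E. coli BL21 DE3 RIL, were assayed for PDT activity. About 5 µg protein in 50 mM Tris pH 8.0 was preincubated 5 min at 30°C with varying Phe. Reactions were started with 1 mM prephenate, stopped with 2 M NaOH and read at 321 nm against a phenylpyruvate calibration. Runs were in triplicate, linear ≥5 min, with IC50 obtained by kinetic fitting.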

PpADT-Gmut^62 = experiment: Inhibition of PDT activity by Phe, mutant enzyme; type: biochemical, Pinus pinaster; conditions: read-out: IC50 (μM) for Phe; PDT reaction, 1 mM of substrate (Ppa); Thr303→Ala, Leu304→His
How it was run: as §3

PpADT-Gmut^8 [9] = experiment: Inhibition of PDT activity by Phe, mutant enzyme; type: biochemical, Pinus pinaster; conditions: read-out: IC50 (μM) for Phe; PDT reaction, 1 mM of substrate (Ppa); Pro308→Thr, Gly309→Ser
How it was run: as §3

PpADT-Gmut^9 = experiment: Inhibition of PDT activity by Phe, mutant enzyme; type: biochemical, Pinus pinaster; conditions: read-out: IC50 (μM) for Phe; PDT reaction, 1 mM of substrate (Ppa); Ala314→Val, Ala316→Ser, Val317→Ala
How it was run: as §3

PpADT-Gmut^11 = experiment: Inhibition of PDT activity by Phe, mutant enzyme; type: biochemical, Pinus pinaster; conditions: read-out: IC50 (μM) for Phe; PDT reaction, 1 mM of substrate (Ppa); Ala314→Val
How it was run: (§4)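 PpADT-G point mutants were made by site-directed mutagenesis, expressed His-tagged in E. coli BL21 DE3 RIL and Ni-purified. About 5 µg of protein in 50 mM Tris pH 8.0 was preincubated 5 min with varying Phe. The PDT reaction started with 1 mM Ppa at 30°C and was stopped with 2 M NaOH. Phenylpyruvate was read by absorbance at 321 nm against a phenylpyruvate calibration. Triplicate; IC50 was fitted.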

PpADT-Gmut^12 = experiment: Inhibition of PDT activity by Phe, mutant enzyme; type: biochemical, Pinus pinaster; conditions: read-out: IC50 (μM) for Phe; PDT reaction, 1 mM of substrate (Ppa); Ala316→Ser
How it was run: as §4

PpADT-Gmut^13 = experiment: Inhibition of PDT activity by Phe, mutant enzyme; type: biochemical, Pinus pinaster; conditions: read-out: IC50 (μM) for Phe; PDT reaction, 1 mM of substrate (Ppa); Val317→Ala
How it was run: as §4

PpADT-Gmut^16 = experiment: Inhibition of PDT activity by Phe, mutant enzyme; type: biochemical, Pinus pinaster; conditions: read-out: IC50 (μM) for Phe; PDT reaction, 1 mM of substrate (Ppa); Ala316→Ser, Val317→Ala
How it was run: as §3

PpADT-Gmut^10 = experiment: Inhibition of PDT activity by Phe, mutant enzyme; type: biochemical, Pinus pinaster; conditions: read-out: IC50 (μM) for Phe; PDT reaction, 1 mM of substrate (Ppa); Leu320→Phe, Asn324→Ser
How it was run: as §3

PpADT-Gmut^102 = experiment: Inhibition of PDT activity by Phe, mutant enzyme; type: biochemical, Pinus pinaster; conditions: read-out: IC50 (μM) for Phe; PDT reaction, 1 mM of substrate (Ppa); Leu320→Phe
How it was run: as §4

PpADT-Gmut^103 = experiment: Inhibition of PDT activity by Phe, mutant enzyme; type: biochemical, Pinus pinaster; conditions: read-out: IC50 (μM) for Phe; PDT reaction, 1 mM of substrate (Ppa); Asn324→Ser
How it was run: as §4

PpADT-Gmut^8 [10] = experiment: Effect of 100 μM Phe over ADT activity, mutant enzyme; type: biochemical, Pinus pinaster; conditions: Phe at 100 µM
How it was run: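 His-tagged recombinant mutant enzyme without its transit peptide, expressed in E. coli BL21 DE3 RIL and Ni-purified. About 1 µg protein in 50 mM Tris pH 8.0 was preincubated 5 min at 30°C with 100 µM Phe. Arogenate was added to start the reaction, and methanol stopped it. Phe formed was quantified by UPLC/MS against a pure-Phe calibration. Activity is relative to the no-Phe control; error bars sd.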

AtADT1 = AtADT1 (Arabidopsis thaliana, UniProt Q9SA96); experiment: Effect of 100 μM Phe over ADT activity, recombinant type-I ADT; type: biochemical, A. thaliana; conditions: 100 µM of Phe, 100 µM of substrate (Agn), compared to control (absence of Phe)
Chain of AtADT1 (Q9SA96 49-392): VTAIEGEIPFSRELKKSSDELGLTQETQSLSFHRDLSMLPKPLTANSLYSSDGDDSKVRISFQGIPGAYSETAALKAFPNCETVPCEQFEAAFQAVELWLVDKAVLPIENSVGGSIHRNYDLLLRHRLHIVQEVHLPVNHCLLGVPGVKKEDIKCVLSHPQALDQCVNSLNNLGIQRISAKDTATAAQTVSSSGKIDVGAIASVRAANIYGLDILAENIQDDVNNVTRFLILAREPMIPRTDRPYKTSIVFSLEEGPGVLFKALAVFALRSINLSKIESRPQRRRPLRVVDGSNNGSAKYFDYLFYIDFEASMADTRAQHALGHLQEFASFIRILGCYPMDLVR
How it was run: (§5)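 Type-I or type-II plant ADT ORFs were cloned from cDNA into pET30b without the putative plastid transit peptide and with a C-terminal His tag. Proteins were expressed in E. coli BL21 DE3 RIL (0.5 mM IPTG, 18–20 h at 12°C) and Ni-purified. About 1 µg was preincubated 5 min with 100 µM Phe in 50 mM Tris pH 8.0. Reaction started with 100 µM Agn at 30°C and was stopped with methanol. Phe formed was quantified by UPLC/MS. Activity is relative to the no-Phe control (100%); triplicate.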

Potri11G4700 = experiment: as above; type: biochemical, Populus trichocarpa; conditions: 100 µM of Phe, 100 µM of substrate (Agn), compared to control (absence of Phe)
How it was run: as §5

Niben8991 = experiment: as above; type: biochemical, Nicotiana benthamiana; conditions: 100 µM of Phe, 100 µM of substrate (Agn), compared to control (absence of Phe)
How it was run: as §5

Cucsa52640 = experiment: as above; type: biochemical, Cucumis sativus; conditions: 100 µM of Phe, 100 µM of substrate (Agn), compared to control (absence of Phe)
How it was run: as §5

AtADT4 = AtADT4 (Arabidopsis thaliana, UniProt O22241); experiment: Effect of 100 μM Phe over ADT activity, recombinant type-II ADT; type: biochemical, A. thaliana; conditions: 100 µM of Phe, 100 µM of substrate (Agn)
Chain of AtADT4 (O22241 35-424): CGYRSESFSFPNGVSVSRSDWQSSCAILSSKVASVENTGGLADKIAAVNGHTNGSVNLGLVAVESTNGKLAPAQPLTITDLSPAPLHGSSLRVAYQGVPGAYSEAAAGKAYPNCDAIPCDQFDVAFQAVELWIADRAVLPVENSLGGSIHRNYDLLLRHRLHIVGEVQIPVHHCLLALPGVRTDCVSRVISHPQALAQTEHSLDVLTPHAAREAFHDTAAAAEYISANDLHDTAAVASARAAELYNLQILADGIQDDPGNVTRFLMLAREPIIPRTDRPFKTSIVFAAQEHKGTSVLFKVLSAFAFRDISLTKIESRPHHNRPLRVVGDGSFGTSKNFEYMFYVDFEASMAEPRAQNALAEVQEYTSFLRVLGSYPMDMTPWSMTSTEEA
How it was run: as §5

Potri4G188100 = experiment: as above; type: biochemical, P. trichocarpa; conditions: 100 µM of Phe, 100 µM of substrate (Agn)
How it was run: as §5

Orysa4G33390 = experiment: as above; type: biochemical, O. sativa; conditions: 100 µM of Phe, 100 µM of substrate (Agn)
How it was run: as §5

Zeama2G125923 = experiment: as above; type: biochemical, Zea mays; conditions: 100 µM of Phe, 100 µM of substrate (Agn)
How it was run: as §5

ADT activity = conditions: read-out: IC50 for ADT activity; crude plant extracts; ref Jung et al., 1986; cited from earlier work
plastidial CM [11] = conditions: read-out: Ki, inhibition of plastidial CM by Phe; ref Benesova and Bode, 1992; cited from earlier work
plastidial CM [12] = conditions: read-out: Ki, inhibition of plastidial CM by Phe; ref Kuroki and Conn, 1988; cited from earlier work
plastidial CM [13] = conditions: read-out: IC50, inhibition of plastidial CM by Phe; ref Westfall et al., 2014; cited from earlier work
plastidial CM [14] = conditions: read-out: IC50, inhibition of plastidial CM by Phe; ref Kroll et al., 2017; cited from earlier work
[15] = read-out: PDT IC50 (μM of Phe), 1 mM of Ppa

With `N[C@@H](Cc1ccccc1)C(=O)O` [Phe, phenylalanine] the “ADT activity at 100 µM of Phe” value (PpADT-G [1]; 100 µM of Phe) was “mostly inactive”, the IC50 (PpADT-G [1]; read-out: ADT IC50 (μM of Phe), ADT activity, 0.1 mM of Agn) was 27.6 ± 1.5 µM and the IC50 (PpADT-C [2]) was > 100 µM. For the same compound, the IC50 (PpADT-Gmut^1 [3]) was > 100 µM, the IC50 (PpADT-Cmut^1 [4]) was ~52.8 µM and 52.8 µM and the “Proposed type of inhibition” value (PpADT-G [5]) was “Uncompetitive”. The IC50 (PpADT-G [5]; [15]) was 47.7 ± 3 µM, the Ki (PpADT-G [5]; read-out: PDT K i (μM of Phe)) was 28.1 ± 1 µM and the “Proposed type of inhibition” value (PpADT-C [6]) was “Cooperative”. For the same compound, the IC50 (PpADT-C [6]; [15]) was 320 µM, the “Proposed type of inhibition” value (PpADT-Gmut^1 [7]) was “allosteric; also recorded: Cooperative” and the IC50 (PpADT-Gmut^1 [7]; [15]) was 390 ± 15.4 µM. For the same compound, the “Proposed type of inhibition” value (PpADT-Cmut^1 [8]) was “Uncompetitive”, the IC50 (PpADT-Cmut^1 [8]; [15]) was ~36.1 µM and 36.1 µM and the Ki (PpADT-Cmut^1 [8]; read-out: PDT K i (μM of Phe)) was 170 ± 16.3 µM. For the same compound, the IC50 (PpADT-Gmut^6) was 333 ± 8 µM, the IC50 (PpADT-Gmut^62) was 333.5 ± 3.1 µM and the IC50 (PpADT-Gmut^8 [9]) was 445 µM. For the same compound, the IC50 (PpADT-Gmut^9) was 17.5 ± 3.7 µM, the IC50 (PpADT-Gmut^11) was 14.6 ± 2.3 µM and the IC50 (PpADT-Gmut^12) was 26 ± 4.8 µM. The IC50 (PpADT-Gmut^13) was 23.6 ± 1.4 µM, the IC50 (PpADT-Gmut^16) was 17.2 ± 0.2 µM and the IC50 (PpADT-Gmut^10) was 184 ± 24.7 µM. The IC50 (PpADT-Gmut^102) was 135.4 ± 0.7 µM, the IC50 (PpADT-Gmut^103) was 234 ± 4.9 µM and the “Phe-mediated inhibition of ADT activity compared to the wild-type” value (PpADT-Gmut^8 [10]) was “more resistant to inhibition than the wild-type”. The “decrease in ADT activity” value (AtADT1) was > 90%, the “decrease in ADT activity” value (Potri11G4700) was > 90% and the “decrease in ADT activity” value (Niben8991) was > 90%. The “decrease in ADT activity” value (Cucsa52640) was > 90%, the “effect on ADT activity” value (AtADT4) was “not substantially affected” and the “effect on ADT activity” value (Potri4G188100) was “not substantially affected”. For the same compound, the “effect on ADT activity” value (Orysa4G33390) was “not substantially affected”, the “effect on ADT activity” value (Zeama2G125923) was “not substantially affected” and the IC50 (ADT activity) was ~35 µM. The Ki (plastidial CM [11]) was 1100 µM, the Ki (plastidial CM [12]) was 550 µM and the IC50 (plastidial CM [13]) was 50 µM. For the same compound, the IC50 (plastidial CM [14]) was 82 µM.
